Measured values reported in ChEMBL document CHEMBL1158765, “Cyclic peroxides derived from the marine sponge Plakortis simplex” (J Nat Prod, 2005).
≈ marks a conversion by molar mass, not a printed value.

Columns and labels:
Format in all cases: functional, cell-based
[1] = Antitumor activity against human GXF251L cells; conditions: GXF 251L
In short: (§1)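 Human tumor cell lines derived from patient tumors grown subcutaneously in NMRI nu/nu mice, cultured as monolayers and exposed to test compounds. Surviving cells were stained with a fluorescent dye. Doubling times 24-35 h. IC50 taken from concentration-dependent T/C values. Where not reached within the test range, IC extrapolated by linear regression if within 3-fold of the highest concentration.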

[2] = Antitumor activity against human LXF 529L cells; in short: as §1
[3] = Antitumor activity against human UXF 1138L cells; in short: as §1
[4] = Antitumor activity against human MEXF 642NL cells; in short: as §1
[5] = Antitumor activity against human RXF 486L cells; in short: as §1
[6] = Antitumor activity against human MAXF 401NL cells; in short: as §1

Q: For `CCCCCC[C@@]1(CC)C=C(CC)[C@@H](CC(=O)OC)OO1` (relative stereo), which IC50 [1] is on record?
A: 8.3 µg/mL (≈ 27.8 µM)

Q: What about the IC50 [2] of the same molecule?
A: 7.7 µg/mL (≈ 25.8 µM)

Q: And the IC50 [3]?
A: 14.4 µg/mL (≈ 48.3 µM)

Q: What about the IC50 [4] of the same molecule?
A: 7.2 µg/mL (≈ 24.1 µM)

Q: And the IC50 [5]?
A: 14.1 µg/mL (≈ 47.2 µM)

Q: Which IC50 [1] does the source give for `CCCCC[C@@]1(CC)C=C(CC)[C@@H](CC(=O)OC)OO1` (relative stereo) here?
A: > 10 µg/mL

Q: What about the IC50 [2] of the same molecule?
A: > 10 µg/mL

Q: And the IC50 [6]?
A: > 10 µg/mL

Q: And the IC50 [3]?
A: > 10 µg/mL

Q: And the IC50 [4]?
A: > 10 µg/mL

Q: What about the IC50 [5] of the same molecule?
A: > 10 µg/mL
